Measured values of several laboratories.
Protocols differ between the studies behind these lines.
Target: Mitogen-activated protein kinase 7 (MAPK7, Homo sapiens, UniProt Q13164)

Cn1cc(Cl)c2c(Oc3c(F)cc(Nc4cc(Cl)nc(N)n4)cc3F)ccnc21 gave a remaining binding of 100% (cell-free assay, competition with immobilised ligand; 0.1 µM).
For CNc1cc(Oc2cc(C(=O)Nc3cc(N4CCN(C)CC4)cc(C(F)(F)F)c3)ccc2C)ncn1, the inhibition was -24.1% (target engagement in cells, inhibitor, chemoproteomics; Huh-7; 1 µM).
CC(C)(C)c1nc2c(s1)c1nc(N)ncc1c1ccc(NS(=O)(=O)c3c(F)cccc3F)c(F)c12 has a remaining activity of 80% (enzyme activity, inhibitor, radiometric; 1 µM).
For CCCCNc1ncc2c(-c3ccc(F)cc3)nn(C[C@H]3CC[C@H](N)CC3)c2n1, the inhibition was 11% (target engagement in cells, inhibitor, chemoproteomics; 20 mM).
The remaining binding of CS(=O)(=O)N1CCCC(NC(=O)[C@H](CCC2CCCCC2)NC(=O)c2ccc(CNc3ncnc4c3nnn4-c3ccccc3)cc2)C1 (stereo partly shown) is reported as 94% (cell-free assay, competition with immobilised ligand; 0.1 µM).
The activity vs control of FC(F)(F)Oc1cccc(-c2cnc3ccc(-c4ccncc4)nn23)c1 is reported as 51% (enzyme activity, inhibitor, radiometric; 1 µM).
COc1cccc2c(NCc3ccccc3)nc(-n3c(N)nc4ccccc43)nc12 has an inhibition of -14.3% (target engagement in cells, inhibitor, chemoproteomics; 20 mM).
With CC(C)(O)[C@H]1CC[C@H](Nc2ccc3ncc(-c4cccc(C(F)(F)F)c4)n3n2)CC1 the remaining activity was 98.9% (enzyme activity, inhibitor; 1 µM).
COc1ccc2c(c1)O[C@@H](c1ccc(OC)c(OC)c1)C[C@H]2NC(=O)C1(c2ccc3c(c2)OC(F)(F)O3)CC1 gave a remaining binding of 100% (cell-free assay, competition with immobilised ligand; 1 µM).
The remaining activity of O=C(Nc1cnn(-c2csc(C(=O)NC3COC3)c2)c1)Nc1ccccc1Cl is reported as 119% (enzyme activity, inhibitor; 5 µM).
The remaining activity of Cc1ccc(C(=O)Nc2ccc(CN3CCN(C)CC3)c(C(F)(F)F)c2)cc1C#Cc1cnc2cccnn12 is reported as 98% (enzyme activity, inhibitor; 23.5 nM).
With CSc1cccnc1N1CCN(Cc2nc3ccccc3[nH]2)CC1 the remaining binding was 100% (cell-free assay, competition with immobilised ligand; 1 µM).
The remaining activity of COc1cc(Nc2cnc(C#N)c(O[C@H](C)CN(C)C)n2)ncc1-c1cnn(C)c1 is reported as 86% (enzyme activity, inhibitor, radiometric; 1 µM).
